Biological target: T1, Adenosine receptor A1 (Homo sapiens) (UniProt P30542)
T1 sequence (whole entry): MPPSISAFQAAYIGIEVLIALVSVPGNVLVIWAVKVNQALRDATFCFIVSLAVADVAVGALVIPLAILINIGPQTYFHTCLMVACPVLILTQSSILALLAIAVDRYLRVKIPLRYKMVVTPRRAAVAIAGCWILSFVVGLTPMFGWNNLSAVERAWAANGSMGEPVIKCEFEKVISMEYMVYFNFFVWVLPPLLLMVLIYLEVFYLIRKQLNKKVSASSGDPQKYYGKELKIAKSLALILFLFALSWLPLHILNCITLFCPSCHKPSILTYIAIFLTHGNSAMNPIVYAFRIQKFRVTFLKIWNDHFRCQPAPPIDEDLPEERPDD
Assay: (§1) Displacement of [3H]-DPCPX from human adenosine A1 receptor expressed in CHO cell membranes after 120 mins by scintillation counting analysis
Parameters: concentration or dose not given beside the values
Conditions: not given
Method in brief: (§2)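 Membranes from transfected CHO cells in 50 mM Tris HCl pH 7.4 at 50 µg protein/assay, pretreated with adenosine deaminase 2 IU/ml. [3H]DPCPX 1 nM against 6-8 antagonist concentrations, 120 min at 25 °C. Non-specific binding defined with 1 µM DPCPX. GF/B filtration, then scintillation counting. Ki by Cheng-Prusoff, n=3-6, mean ± SEM.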

Structure (SMILES) | inhibition [%]
Cc1ccc(NC(=Nc2nc3nn(C)cc3c3nc(-c4ccco4)nn23)Nc2ccc(C)cc2)cc1 | 6
COc1cccc(NC(=Nc2nc3nn(C)cc3c3nc(-c4ccco4)nn23)Nc2cccc(OC)c2)c1 | 1
Cn1cc2c(nc(N=C(Nc3ccc(F)cc3)Nc3ccc(F)cc3)n3nc(-c4ccco4)nc23)n1 | 1
Cn1cc2c(nc(N=C(Nc3ccc(C#N)cc3)Nc3ccc(C#N)cc3)n3nc(-c4ccco4)nc23)n1 | 1
CC(C)NC(=Nc1nc2nn(C)cc2c2nc(-c3ccco3)nn12)NC(C)C | 4
CCN/C(=N\c1nc2nn(C)cc2c2nc(-c3ccco3)nn12)NCCCN(C)C | 22
Cn1cc2c(nc(N=C(Nc3ccc(Cl)cc3)Nc3ccc(Cl)cc3)n3nc(-c4ccco4)nc23)n1 | 8

Biological target: T2, Adenosine receptor A1 (Homo sapiens, UniProt P30542)
T2 sequence (P30542 whole entry): T1 sequence (whole entry)
Assay: as §1
Conditions: not given
Method in brief: as §2

Structure (SMILES) | Ki [nM]
Cc1ccc(NC(=Nc2nc3nn(C)cc3c3nc(-c4ccco4)nn23)Nc2ccc(C)cc2)cc1 | > 1000
COc1cccc(NC(=Nc2nc3nn(C)cc3c3nc(-c4ccco4)nn23)Nc2cccc(OC)c2)c1 | > 1000
Cn1cc2c(nc(N=C(Nc3ccc(F)cc3)Nc3ccc(F)cc3)n3nc(-c4ccco4)nc23)n1 | > 1000
Cn1cc2c(nc(N=C(Nc3ccc(C#N)cc3)Nc3ccc(C#N)cc3)n3nc(-c4ccco4)nc23)n1 | > 1000
CC(C)NC(=Nc1nc2nn(C)cc2c2nc(-c3ccco3)nn12)NC(C)C | > 1000
CCN/C(=N\c1nc2nn(C)cc2c2nc(-c3ccco3)nn12)NCCCN(C)C | > 1000
Cn1cc2c(nc(N=C(Nc3ccc(Cl)cc3)Nc3ccc(Cl)cc3)n3nc(-c4ccco4)nc23)n1 | > 1000

Biological target: Adenosine receptor A2a (Homo sapiens, UniProt P29274)
Sequence (P29274 whole entry): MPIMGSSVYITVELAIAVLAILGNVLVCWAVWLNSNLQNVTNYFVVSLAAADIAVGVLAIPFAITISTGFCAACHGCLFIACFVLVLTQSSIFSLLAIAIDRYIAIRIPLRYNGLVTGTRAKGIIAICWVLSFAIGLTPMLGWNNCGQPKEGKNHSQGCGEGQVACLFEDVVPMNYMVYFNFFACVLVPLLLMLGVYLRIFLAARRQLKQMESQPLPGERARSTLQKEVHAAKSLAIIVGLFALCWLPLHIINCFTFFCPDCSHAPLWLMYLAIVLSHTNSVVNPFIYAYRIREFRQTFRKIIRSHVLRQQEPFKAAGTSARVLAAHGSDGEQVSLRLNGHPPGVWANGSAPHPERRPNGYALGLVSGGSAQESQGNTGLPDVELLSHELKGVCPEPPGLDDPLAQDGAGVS
Assay: Displacement of [3H]-ZM241385 from human adenosine A2A receptor expressed in CHO cell membranes after 60 mins by scintillation counting analysis
Conditions: not given
Method in brief: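 Membranes from transfected CHO cells in 50 mM Tris HCl, 10 mM MgCl2, pH 7.4, at 50 µg protein/assay. [3H]ZM241385 2 nM with 6-8 competitor concentrations, 60 min at 4 °C. Non-specific binding defined with 1 µM ZM241385. Filtered on GF/B, bound radioactivity counted. Ki via Cheng-Prusoff, n=3-6, mean ± SEM.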

Structure (SMILES) | Ki [nM] | inhibition [%]
Cc1ccc(NC(=Nc2nc3nn(C)cc3c3nc(-c4ccco4)nn23)Nc2ccc(C)cc2)cc1 | > 1000 | 1
COc1cccc(NC(=Nc2nc3nn(C)cc3c3nc(-c4ccco4)nn23)Nc2cccc(OC)c2)c1 | > 1000 | 18
Cn1cc2c(nc(N=C(Nc3ccc(F)cc3)Nc3ccc(F)cc3)n3nc(-c4ccco4)nc23)n1 | > 1000 | 16
Cn1cc2c(nc(N=C(Nc3ccc(C#N)cc3)Nc3ccc(C#N)cc3)n3nc(-c4ccco4)nc23)n1 | > 1000 | 1
CC(C)NC(=Nc1nc2nn(C)cc2c2nc(-c3ccco3)nn12)NC(C)C | > 1000 | 1
CCN/C(=N\c1nc2nn(C)cc2c2nc(-c3ccco3)nn12)NCCCN(C)C | > 1000 | 3
Cn1cc2c(nc(N=C(Nc3ccc(Cl)cc3)Nc3ccc(Cl)cc3)n3nc(-c4ccco4)nc23)n1 | > 1000 | 11

Biological target: T3, Adenosine receptor A3 (Homo sapiens) (UniProt P0DMS8)
T3 sequence (whole entry): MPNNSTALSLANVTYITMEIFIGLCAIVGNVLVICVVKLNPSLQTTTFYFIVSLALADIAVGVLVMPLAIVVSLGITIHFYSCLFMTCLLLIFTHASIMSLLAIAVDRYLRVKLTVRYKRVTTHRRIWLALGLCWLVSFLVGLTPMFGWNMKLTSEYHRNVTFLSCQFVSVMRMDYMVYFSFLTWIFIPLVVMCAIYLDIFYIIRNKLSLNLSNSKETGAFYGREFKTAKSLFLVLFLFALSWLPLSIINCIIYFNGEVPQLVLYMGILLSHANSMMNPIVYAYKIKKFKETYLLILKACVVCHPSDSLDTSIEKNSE
Assay: (§3) Displacement of [3H]-MRE3008F20 from human adenosine A3 receptor expressed in CHO cell membranes after 120 mins by scintillation counting analysis
Conditions: not given
Method in brief: (§4)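 Membranes from transfected CHO cells in 50 mM Tris HCl, 10 mM MgCl2, 1 mM EDTA, pH 7.4, at 50 µg protein/assay. [3H]MRE3008F20 1 nM with 6-8 ligand concentrations, 120 min at 4 °C. Non-specific binding defined with 1 µM MRE3008F20. GF/B filtration, then scintillation counting. Ki by Cheng-Prusoff, n=3-6, mean ± SEM.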

Structure (SMILES) | inhibition [%]
CCN/C(=N\c1nc2nn(C)cc2c2nc(-c3ccco3)nn12)NCCCN(C)C | 19

Biological target: T4, Adenosine receptor A3 (Homo sapiens, UniProt P0DMS8)
T4 sequence (P0DMS8 whole entry): T3 sequence (whole entry)
Assay: as §3
Conditions: not given
Method in brief: as §4

Structure (SMILES) | Ki [nM]
Cc1ccc(NC(=Nc2nc3nn(C)cc3c3nc(-c4ccco4)nn23)Nc2ccc(C)cc2)cc1 | 63
COc1cccc(NC(=Nc2nc3nn(C)cc3c3nc(-c4ccco4)nn23)Nc2cccc(OC)c2)c1 | 155
Cn1cc2c(nc(N=C(Nc3ccc(F)cc3)Nc3ccc(F)cc3)n3nc(-c4ccco4)nc23)n1 | 122
Cn1cc2c(nc(N=C(Nc3ccc(C#N)cc3)Nc3ccc(C#N)cc3)n3nc(-c4ccco4)nc23)n1 | 30
CC(C)NC(=Nc1nc2nn(C)cc2c2nc(-c3ccco3)nn12)NC(C)C | 33
CCN/C(=N\c1nc2nn(C)cc2c2nc(-c3ccco3)nn12)NCCCN(C)C | > 1000
Cn1cc2c(nc(N=C(Nc3ccc(Cl)cc3)Nc3ccc(Cl)cc3)n3nc(-c4ccco4)nc23)n1 | 71

Biological target: T3, Adenosine receptor A3 (Homo sapiens)
Assay: Antagonist activity at human adenosine A3 receptor expressed in CHO cells assessed as inhibition of Cl-IB-MECA-mediated suppression of forskolin-induced cyclic-AMP accumulation by scintillation counting analysis in presence of [3H]-cyclic AMP
Format: cell-based
Conditions: not given
Method in brief: (§5)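 Preincubated at 37 °C. A2B: antagonism of NECA (100 nM)-stimulated cAMP. A3: forskolin 1 µM plus Cl-IB-MECA (100 nM). Stopped with cold 6% TCA, then ether-extracted. cAMP measured by competition protein binding with [3H]cAMP. KB derived by modified Cheng-Prusoff (Leff and Dougall), mean ± SEM.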

Structure (SMILES) | Kb [nM]
Cc1ccc(NC(=Nc2nc3nn(C)cc3c3nc(-c4ccco4)nn23)Nc2ccc(C)cc2)cc1 | 57
COc1cccc(NC(=Nc2nc3nn(C)cc3c3nc(-c4ccco4)nn23)Nc2cccc(OC)c2)c1 | 141
Cn1cc2c(nc(N=C(Nc3ccc(F)cc3)Nc3ccc(F)cc3)n3nc(-c4ccco4)nc23)n1 | 129
Cn1cc2c(nc(N=C(Nc3ccc(C#N)cc3)Nc3ccc(C#N)cc3)n3nc(-c4ccco4)nc23)n1 | 33
CC(C)NC(=Nc1nc2nn(C)cc2c2nc(-c3ccco3)nn12)NC(C)C | 36
CCN/C(=N\c1nc2nn(C)cc2c2nc(-c3ccco3)nn12)NCCCN(C)C | > 1000
Cn1cc2c(nc(N=C(Nc3ccc(Cl)cc3)Nc3ccc(Cl)cc3)n3nc(-c4ccco4)nc23)n1 | 63

Same assay, conditions: concentration not given here

Structure (SMILES) | inhibition [%]
CCN/C(=N\c1nc2nn(C)cc2c2nc(-c3ccco3)nn12)NCCCN(C)C | 3

Biological target: T5, Adenosine receptor A2b (Homo sapiens) (UniProt P29275)
T5 sequence (whole entry): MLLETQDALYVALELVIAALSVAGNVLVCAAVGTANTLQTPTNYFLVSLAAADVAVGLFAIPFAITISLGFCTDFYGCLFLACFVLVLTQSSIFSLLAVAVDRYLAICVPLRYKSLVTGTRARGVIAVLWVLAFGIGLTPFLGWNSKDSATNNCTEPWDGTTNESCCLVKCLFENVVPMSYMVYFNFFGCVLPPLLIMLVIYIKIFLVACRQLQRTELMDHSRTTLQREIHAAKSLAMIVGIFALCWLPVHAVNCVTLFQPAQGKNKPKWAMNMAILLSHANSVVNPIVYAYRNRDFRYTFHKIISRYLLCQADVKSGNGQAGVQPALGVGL
Assay: Antagonist activity at human adenosine A2B receptor expressed in CHO cells assessed as inhibition of NECA-stimulated cyclic AMP production by scintillation counting analysis in presence of [3H]-cyclic AMP
Format: cell-based
Parameters: inhibition: concentration or dose not given beside the values
Conditions: not given
Method in brief: as §5

Structure (SMILES) | Kb [nM]
Cc1ccc(NC(=Nc2nc3nn(C)cc3c3nc(-c4ccco4)nn23)Nc2ccc(C)cc2)cc1 | > 1000
COc1cccc(NC(=Nc2nc3nn(C)cc3c3nc(-c4ccco4)nn23)Nc2cccc(OC)c2)c1 | > 1000
Cn1cc2c(nc(N=C(Nc3ccc(F)cc3)Nc3ccc(F)cc3)n3nc(-c4ccco4)nc23)n1 | > 1000
Cn1cc2c(nc(N=C(Nc3ccc(C#N)cc3)Nc3ccc(C#N)cc3)n3nc(-c4ccco4)nc23)n1 | > 1000
CC(C)NC(=Nc1nc2nn(C)cc2c2nc(-c3ccco3)nn12)NC(C)C | > 1000
CCN/C(=N\c1nc2nn(C)cc2c2nc(-c3ccco3)nn12)NCCCN(C)C | > 1000
Cn1cc2c(nc(N=C(Nc3ccc(Cl)cc3)Nc3ccc(Cl)cc3)n3nc(-c4ccco4)nc23)n1 | > 1000

Same assay, conditions: concentration not given here

Structure (SMILES) | inhibition [%]
Cc1ccc(NC(=Nc2nc3nn(C)cc3c3nc(-c4ccco4)nn23)Nc2ccc(C)cc2)cc1 | 3
COc1cccc(NC(=Nc2nc3nn(C)cc3c3nc(-c4ccco4)nn23)Nc2cccc(OC)c2)c1 | 1
Cn1cc2c(nc(N=C(Nc3ccc(F)cc3)Nc3ccc(F)cc3)n3nc(-c4ccco4)nc23)n1 | 1
Cn1cc2c(nc(N=C(Nc3ccc(C#N)cc3)Nc3ccc(C#N)cc3)n3nc(-c4ccco4)nc23)n1 | 1
CC(C)NC(=Nc1nc2nn(C)cc2c2nc(-c3ccco3)nn12)NC(C)C | 3
CCN/C(=N\c1nc2nn(C)cc2c2nc(-c3ccco3)nn12)NCCCN(C)C | 1
Cn1cc2c(nc(N=C(Nc3ccc(Cl)cc3)Nc3ccc(Cl)cc3)n3nc(-c4ccco4)nc23)n1 | 2
